ChEMBL document CHEMBL1148976, “Hypoxia-inducible factor-1 activation by (-)-epicatechin gallate: potential adverse effects of cancer chemoprevention with high-dose green tea extracts” (J Nat Prod, 2004)
Active and inactive are the calls of the source. No cut-off for these calls is given here.

What was measured:
[1] = target: Aryl hydrocarbon receptor nuclear translocator (Homo sapiens) (UniProt P27540); test: Induction of HIF1beta protein in human T47D cells under normoxic condition at 100 uM after 4 hrs by Western blot analysis; format: cell-based
Method in brief: (§1)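 T47D cells (10 million per 100 mm plate, 10% FBS DMEM/F12) are plated and left overnight. Test compound, with or without iron salt, ascorbate or Trolox, is added for 30 min at 37 °C. Cells then stand 4 h under normoxia (5% CO2:95% air) or hypoxia (5% CO2:1% O2:94% N2). Nuclear extracts are probed for HIF-1α and HIF-1β by Western blot.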

[2] = target: Hypoxia-inducible factor 1-alpha (Homo sapiens) (UniProt Q16665); test: Induction of HIF1alpha protein in human T47D cells under normoxic condition at 100 uM after 4 hrs by Western blot analysis; format: cell-based; method in brief: as §1
[3] = test system: T47D; test: Induction of HIF1 activation in human T47D cells under normoxic condition at 100 uM in presence of 100 uM iron(2); format: cell-based
Method in brief: (§2)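 T47D cells transiently co-transfected by electroporation with pTK-HRE3-luc (50 μg mL−1) and pRL-TK (5 μg mL−1). Read-out is dual luciferase, with firefly normalized to Renilla. Incubation runs 16 h under normoxia. Iron salt or ascorbate is added with test compound (100 μM). Data come from one representative experiment in quadruplicate, mean ± SD, p <0.05 versus control.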

[4] = test system: T47D; test: Induction of HIF1 activation in human T47D cells under normoxic condition at 100 uM in presence of 300 uM iron(2); format: cell-based; method in brief: as §2
[5] = Chemical stability in DMEM/F12 medium in presence of fetal calf serum; format: physicochemical; details: cattle
Method in brief: (§3)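 Compound added at 100 μM final in serum-free DMEM/F12 with Pen/Strep to medium with 5% FBS, with or without T47D cells, 30 min, then hypoxia (1% O2) 16 h. Other samples: cell-free medium with or without antibiotics. Conditioned medium extracted; normal-phase TLC on silica gel G with UV254 indicator, UV254 quenching read-out. Extraction control: compound mixed with medium immediately before extraction.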

[6] = target: Hypoxia inducible factors; HIF-1-alpha, HIF-2-alpha (Homo sapiens) (UniProt Q16665+Q99814); test: Inhibition of hypoxia-induced HIF1 activation in human T47D cells expressing pTK-HRE-luc gene at 100 uM by luciferase reporter assay; format: cell-based
Method in brief: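 T47D cells co-transfected by electroporation with pTK-HRE3-luc and pRL-TK. Compound at 100 μM, then hypoxia (1% O2). Dual luciferase read-out, firefly normalized to Renilla. Value is % inhibition of hypoxic HIF-1 activation. pGL3-Control reporter cells used as specificity control.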

[7] = test system: T47D; test: Induction of HIF1 activation in human T47D cells expressing pTK-HRE-luc gene under normoxic condition at 100 uM after 16 hrs by luciferase reporter assay relative to control; format: cell-based
Method in brief: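 T47D cells transiently co-transfected by electroporation with pTK-HRE3-luc (50 μg mL−1) and pRL-TK (5 μg mL−1). Compound at 100 μM under normoxia (5% CO2:95% air, 37 °C) for 16 h. Dual luciferase read-out, firefly normalized to Renilla, expressed as fold over control. pGL3-Control transfected cells run as counter-check.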

[8] = Aqueous stability of the compound; format: physicochemical; details: buffer; method in brief: as §3
[9] = test system: T47D; test: Induction of HIF1 activation in human T47D cells under normoxic condition at 100 uM by luciferase reporter gene assay in presence of ascorbate; format: cell-based; method in brief: as §2
[10] = test system: T47D; test: Increase in HIF1alpha mRNA expression in human T47D cells under normoxic condition at 100 uM after 16 hrs by RT-PCR; format: functional, cell-based
Method in brief: (§4)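 T47D cells, pretreated 30 min, then 16 h under normoxia or hypoxia (1% O2). Total RNA extracted immediately after treatment, checked by absorbance and agarose gel. Target mRNA measured by quantitative real-time RT-PCR, normalized to 18S rRNA, relative expression by ΔΔCT method. Mean ± SD from one representative experiment in triplicate.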

[11] = target: Hypoxia-inducible factor 1-alpha (Homo sapiens) (UniProt Q16665); test: Induction of HIF1alpha protein in human T47D cells under normoxic condition at 100 uM after 4 hrs by Western blot analysis in presence of ascorbate; format: cell-based; method in brief: as §1
[12] = test system: T47D; test: Induction of HIF1 activation in human T47D cells under normoxic condition at 100 uM in presence of 50 uM iron(3); format: cell-based; method in brief: as §2
[13] = target: Hypoxia-inducible factor 1-alpha (Homo sapiens) (UniProt Q16665); test: Induction of HIF1alpha protein in human T47D cells under normoxic condition at 100 uM after 4 hrs by Western blot analysis in presence of 300 uM iron(2); format: cell-based; method in brief: as §1
[14] = test system: T47D; test: Inhibition of hypoxia-induced GLUT1 mRNA expression in human T47D cells at 100 uM after 16 hrs by RT-PCR; format: functional, cell-based; method in brief: as §4
[15] = target: Aryl hydrocarbon receptor nuclear translocator (Homo sapiens) (UniProt P27540); test: Induction of HIF1beta protein in human T47D cells under normoxic condition at 100 uM after 4 hrs by Western blot analysis in presence of 300 uM iron(2); format: cell-based; method in brief: as §1
[16] = target: Aryl hydrocarbon receptor nuclear translocator (Homo sapiens) (UniProt P27540); test: Induction of HIF1beta protein in human T47D cells under normoxic condition at 100 uM after 4 hrs by Western blot analysis in presence of 150 uM iron(3); format: cell-based; method in brief: as §1
[17] = test system: T47D; test: Induction of CDKN1A mRNA expression in human T47D cells under normoxic condition at 100 uM after 16 hrs by RT-PCR; format: functional, cell-based; method in brief: as §4
[18] = target: Hypoxia-inducible factor 1-alpha (Homo sapiens) (UniProt Q16665); test: Induction of HIF1alpha protein in human T47D cells under normoxic condition at 100 uM after 4 hrs by Western blot analysis in presence of trolox; format: cell-based; method in brief: as §1
[19] = test system: T47D; test: Induction of HIF1 activation in human T47D cells under normoxic condition at 100 uM in presence of 150 uM iron(3); format: cell-based; method in brief: as §2
[20] = target: Hypoxia-inducible factor 1-alpha (Homo sapiens) (UniProt Q16665); test: Inhibition of hypoxia-induced increase in HIF1alpha protein in human T47D cells at 100 uM after 4 hrs by Western blot analysis; format: cell-based; method in brief: as §1
[21] = test system: T47D; test: Inhibition of hypoxia-induced VEGF mRNA expression in human T47D cells at 100 uM after 16 hrs by RT-PCR; format: functional, cell-based; method in brief: as §4
[22] = test system: T47D; test: Induction of GLUT1 mRNA expression in human T47D cells under normoxic condition at 100 uM after 16 hrs by RT-PCR; format: functional, cell-based; method in brief: as §4
[23] = test system: T47D; test: Induction of VEGF mRNA expression in human T47D cells under normoxic condition at 100 uM after 16 hrs by RT-PCR; format: functional, cell-based; method in brief: as §4
[24] = target: Hypoxia-inducible factor 1-alpha (Homo sapiens) (UniProt Q16665); test: Induction of HIF1alpha protein in human T47D cells under normoxic condition at 100 uM after 4 hrs by Western blot analysis in presence of 150 uM iron(3); format: cell-based; method in brief: as §1
[25] = target: Aryl hydrocarbon receptor nuclear translocator (Homo sapiens) (UniProt P27540); test: Induction of HIF1beta protein in human T47D cells under normoxic condition at 100 uM after 4 hrs by Western blot analysis in presence of ascorbate; format: cell-based; method in brief: as §1
[26] = test system: T47D; test: Decrease in hypoxia-induced HIF1alpha mRNA expression in human T47D cells at 100 uM after 16 hrs by RT-PCR; format: functional, cell-based; method in brief: as §4
[27] = target: Hypoxia-inducible factor 1-alpha (Homo sapiens) (UniProt Q16665); test: Induction of HIF1alpha protein in human T47D cells under normoxic condition at 100 uM after 4 hrs by Western blot analysis in presence of 100 uM iron(2); format: cell-based; method in brief: as §1

Sequence of Hypoxia-inducible factor 1-alpha (Homo sapiens) (Q16665 whole entry, looked up): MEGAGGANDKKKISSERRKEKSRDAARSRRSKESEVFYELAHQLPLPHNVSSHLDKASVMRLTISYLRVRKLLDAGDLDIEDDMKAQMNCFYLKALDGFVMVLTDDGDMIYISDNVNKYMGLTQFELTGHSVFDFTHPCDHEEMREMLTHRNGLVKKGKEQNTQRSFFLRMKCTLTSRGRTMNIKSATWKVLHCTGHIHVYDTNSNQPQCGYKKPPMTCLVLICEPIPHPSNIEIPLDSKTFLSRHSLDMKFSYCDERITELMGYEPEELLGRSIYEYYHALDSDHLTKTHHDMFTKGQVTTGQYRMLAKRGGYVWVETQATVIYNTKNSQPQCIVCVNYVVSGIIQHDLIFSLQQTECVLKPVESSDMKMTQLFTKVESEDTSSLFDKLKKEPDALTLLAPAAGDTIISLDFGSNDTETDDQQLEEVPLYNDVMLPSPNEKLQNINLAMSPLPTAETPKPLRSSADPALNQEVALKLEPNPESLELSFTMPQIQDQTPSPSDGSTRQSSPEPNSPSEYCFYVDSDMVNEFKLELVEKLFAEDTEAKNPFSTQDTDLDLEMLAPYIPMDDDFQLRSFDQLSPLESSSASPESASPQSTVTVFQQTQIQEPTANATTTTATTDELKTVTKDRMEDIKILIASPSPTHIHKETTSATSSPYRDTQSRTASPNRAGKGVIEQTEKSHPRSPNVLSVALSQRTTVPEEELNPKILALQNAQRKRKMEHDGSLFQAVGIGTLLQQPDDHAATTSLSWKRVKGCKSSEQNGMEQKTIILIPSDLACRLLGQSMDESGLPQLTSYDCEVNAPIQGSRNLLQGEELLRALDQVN
Sequence of Aryl hydrocarbon receptor nuclear translocator (Homo sapiens) (P27540 whole entry): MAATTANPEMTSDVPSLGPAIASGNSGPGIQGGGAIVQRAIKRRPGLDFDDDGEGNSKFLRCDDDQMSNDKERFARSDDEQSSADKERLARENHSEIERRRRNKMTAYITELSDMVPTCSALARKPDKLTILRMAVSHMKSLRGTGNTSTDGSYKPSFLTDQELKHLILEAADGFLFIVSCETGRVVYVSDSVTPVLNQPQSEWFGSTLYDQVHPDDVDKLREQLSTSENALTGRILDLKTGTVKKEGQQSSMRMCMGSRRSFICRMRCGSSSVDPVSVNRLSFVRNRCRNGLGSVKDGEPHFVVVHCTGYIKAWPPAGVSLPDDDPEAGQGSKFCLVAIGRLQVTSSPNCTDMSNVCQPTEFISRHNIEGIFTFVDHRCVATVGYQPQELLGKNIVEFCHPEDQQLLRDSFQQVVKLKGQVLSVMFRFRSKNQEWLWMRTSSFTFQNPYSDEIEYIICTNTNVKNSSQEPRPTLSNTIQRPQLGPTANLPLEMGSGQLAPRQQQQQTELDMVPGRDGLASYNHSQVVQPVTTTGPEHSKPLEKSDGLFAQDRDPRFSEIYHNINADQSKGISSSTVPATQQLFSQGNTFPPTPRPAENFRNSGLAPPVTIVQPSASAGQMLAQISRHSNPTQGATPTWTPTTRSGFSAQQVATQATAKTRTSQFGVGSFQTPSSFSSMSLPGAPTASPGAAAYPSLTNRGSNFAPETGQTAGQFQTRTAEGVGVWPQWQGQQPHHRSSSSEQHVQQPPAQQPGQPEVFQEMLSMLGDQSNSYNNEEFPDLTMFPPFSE

Structure (SMILES): Cc1c(C)c2c(c(C)c1O)CCC(C)(C(=O)O)O2 (configuration not stated)
- Activity [1]: inactive
- Activity [2]: inactive

Structure (SMILES): CC(=O)N(O)CCCCCNC(=O)CCC(=O)N(O)CCCCCNC(=O)CCC(=O)N(O)CCCCCN
- Activity [3]: inactive
- Activity [4]: inactive

Structure (SMILES): O=C(O[C@@H]1Cc2c(O)cc(O)cc2O[C@@H]1c1cc(O)c(O)c(O)c1)c1cc(O)c(O)c(O)c1 [EPIGALOCATECHIN GALLATE]
- Stability [5]: Unstable
- Activity [6]: inactive
- fold change (FC) [7]: 3.6
- Stability [8]: Unstable

Structure (SMILES): O=C(O[C@@H]1Cc2c(O)cc(O)cc2O[C@@H]1c1ccc(O)c(O)c1)c1cc(O)c(O)c(O)c1
- Activity [9]: inactive
- Activity [10]: inactive
- Activity [11]: inactive
- Activity [12]: inactive
- inhibition [6]: 79%
- Activity [13]: inactive
- fold change (FC) [7]: 16.8
- Activity [14]: inactive
- Activity [15]: Active
- Activity [16]: Active
- Activity [17]: Active
- Activity [18]: Active
- Activity [19]: inactive
- Activity [20]: Active
- Activity [21]: inactive
- Activity [22]: Active
- Activity [1]: inactive
- Activity [23]: Active
- Activity [2]: Active
- Activity [4]: inactive
- Activity [24]: inactive
- Activity [25]: Active
- Activity [26]: inactive
- Activity [27]: inactive
